Measured values taken from article PMC7049346 (Haematologica, 2019).

Assays:
K562 cells [1] = settings: cited from earlier work
[2] = tested on: erythroid cells from CD34+ progenitors of SCD patients; assay: HbF induction in SCD patient-derived erythroblasts; assay type: cell-based, human; settings: 30 μM HU
How it was run: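 CD34⁺ progenitors came from the blood or bone marrow of nine SCD donors. Cells grew seven days with 15% BIT 9500, 2 mM L-glutamine, IL-3 (10 ng/mL), IL-6 and SCF (100 ng/mL). CD36⁺ cells were then isolated and grown five days with SCF, IL-3 and EPO (2 UI/mL) plus DMSO, 30 μM hydroxyurea or 10 μM test compound. HbF⁺ cells (%) and HbF MFI were read by PE-anti-HbF FACS, gated LiveDead⁻/GPA⁺/Band3⁺.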

K562 cells [3] = assay: cGMP induction in K562 cells; assay type: cell-based, human; settings: 6 h
How it was run: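 Actively growing K562 cells were treated for 6 h with increasing concentrations of the test compound or hydroxyurea. cGMP was measured by non-radioactive enzyme immunoassay using the acetylation protocol, and protein by BCA assay. Data are means±Standard Errors.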

HbSS-Townes mice [4] = assay: HbSS-Townes vaso-occlusive crisis model; assay type: in vivo; settings: HU 100 mg/kg/day for ten days, P<0.05
HbSS-Townes mice [5] = assay: Townes SCD model, 30 days daily oral dosing; assay type: in vivo; settings: for percentage of sickled RBC: vehicle 56%
K562 cells [6] = assay: Cytotoxicity in K562 cells; assay type: cell-based, human; settings: end of 72-h culture
How it was run: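 Actively growing K562 cells were cultured for 72 h with increasing concentrations of the test compound. Terminal viability was scored by automated cell counting or trypan-blue exclusion, or by an ATP-based luminescence assay. Apoptosis was checked by Annexin V flow cytometry.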

K562 cells [7] = assay: HbF induction in K562 cells; assay type: cell-based, human; settings: 72 h
mice = assay: Classical fear conditioning model of learning and memory; assay type: in vivo; settings: similar dose of both PDE9i
[8] = HU 100 mg/kg, 30 days, not significant

C[C@H](Cc1nc2c(cnn2-c2ccccc2Cl)c(=O)[nH]1)C(F)(F)F [BAY73-6691]
HbF mRNA expression (K562 cells [1]): increased HbF mRNA expression

Nc1nc(-c2nn(Cc3ccccc3F)c3ncccc23)ncc1C1CC1 [BAY 41-2271]
HbF mRNA expression (K562 cells [1]): increased HbF mRNA expression

NC(=O)NO [HU, Hydroxyurea]
percentage of F-cells (HbF positive) ([2]; five days, DMSO control 13.3%, n=7, P<0.01): 22.2% | intensity of HbF staining (MFI) ([2]; five days, control 6073±1217, n=7, P=0.041): 9744±2805 | Cytotoxicity in patient-derived cultures ([2]; 9 cultures): cytotoxicity induced by HU in 2 cultures | cGMP induction (K562 cells [3]): increases cGMP in a dose-dependent manner | microvascular stasis (HbSS-Townes mice [4]; 1 h in normoxia, vehicle 33%): 13% | microvascular stasis (HbSS-Townes mice [4]; 4 h in normoxia, vehicle 16%): 8% | percentage of sickled RBC (HbSS-Townes mice [5]; HU 25 mg/kg/day, 30 days): 52% | percent F-cells (HbSS-Townes mice [5]; HU 25 mg/mL/day (so in the source), 30 days, vehicle 8.4%, not significant): 13% | percentage of sickled RBC (HbSS-Townes mice [5]; HU 50 mg/kg/day, 30 days): 49% | percent F-cells (HbSS-Townes mice [5]; HU 50 mg/mL/day (so in the source), 30 days, vehicle 8.4%, not significant): 18% | WBC lower than vehicle (HbSS-Townes mice [5]; HU 100 mg/kg, 30 days): 21% | reduction of MPO levels (HbSS-Townes mice [5]; HU 100 mg/kg, 30 days): 2.1 fold | reduction of lung arginase (compared with IMR-687) (HbSS-Townes mice [5]; HU 100 mg/kg, 30 days): less pronounced | reduction of plasma free Hb levels (HbSS-Townes mice [5]; HU 100 mg/kg, 30 days): approximately 55% | lung MPO levels (HbSS-Townes mice [5]; HU 100 mg/kg, 30 days, HbSS-Townes vehicle 3.1 mU/L, P<0.0001): 1.5 mU/L | plasma bilirubin (HbSS-Townes mice [5]; HU 100 mg/kg, 30 days, P<0.01): 5 mg/dL | changes in reticulocyte counts, RBC, hematocrit and Hb (compared with IMR-687) (HbSS-Townes mice [5]; HU 100 mg/kg, 30 days, changes in Hb not significant): produced smaller changes | LDH levels (HbSS-Townes mice [5]; [8]): 121 AU | plasma nitrite levels (HbSS-Townes mice [5]; [8]): 1.23 mg/mL | WBC count (HbSS-Townes mice [5]; HU 100 mg/kg, 30 days, vehicle 38.2×10^9/L): 3.04e+10 L⁻¹ | Mortality (HbSS-Townes mice [5]; HU 100 mg/kg/day): resulted in mortality in mice | percent F cells (HbSS-Townes mice [5]; HU 100 mg/kg/day, 30 days, vehicle 8.4%): 29.3% | percent sickled RBC (HbSS-Townes mice [5]; HU 100 mg/kg/day, 30 days, vehicle 56.3%): 28.8% | changes in reticulocyte counts, RBC, hematocrit and Hb (HbSS-Townes mice [5]; HU 25 and 50 mg/kg, 30 days): only the change in reticulocyte counts was significant | reduction of markers of hemolysis (bilirubin, LDH) (HbSS-Townes mice [5]; HU 25 and 50 mg/kg, 30 days): did not produce a significant reduction | lung MPO levels (HbSS-Townes mice [5]; lower doses of HU, 30 days): reduced MPO levels in the lungs | Cytotoxicity (cell counts) (K562 cells [6]): induction was accompanied by cytotoxicity | HbF induction (ELISA) (K562 cells [7]): induced HbF in a dose-dependent manner

C[C@@H]1CN(Cc2ncccn2)C[C@H]1c1nc2c(cnn2C2CCOCC2)c(=O)[nH]1 [PF-04447943, 6-[(3S,4S)-4-methyl-1-(pyrimidin-2-ylmethyl)pyrrolidin-3-yl]-1-(tetrahydro-2H-pyran-4-yl)-1,5-dihydro-4H-pyrazolo[3,4-d]pyrimidin-4-one, reference compound]
conditioned fear responses (mice): significantly increased conditioned fear responses
